This passage reports viability, IC50 and Ratio IC50 results from ChEMBL document CHEMBL4834477, “Synthesis and biological evaluation of novel purinyl quinazolinone derivatives as PI3Kδ-specific inhibitors for the treatment of hematologic malignancies” (Bioorg Med Chem, 2021).

For orientation: IC50 means the midpoint of a concentration-inhibition curve.

For one assay, the system named is MOLT-4. Description: Antiproliferative activity against human MOLT-4 cells assessed as cell viability at 20 uM by CellTiter-Glo luminescent cell viability assay (reference value: 100%). The class given is functional. The settings on record: read-out: Activity.
For assay [1], the target named is PI3-kinase p110-delta/p85-alpha (Homo sapiens, UniProt O00329). Briefly: Inhibition of recombinant human full length His-tagged p110delta/p85alpha expressed in baculovirus expression system measured after 60 mins in presence of ATP by ATP-competitive binding assay. A digest of the protocol: (§1)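 SelectScreen ATP-competitive assay using 10-point titration with 1 μM top final compound concentration. Kinase, substrate and ATP mixed in 30 mM HEPES buffer and reacted 60 min. IC50 taken as the mean of three independent experiments.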

Assay [2] has as its target Phosphatidylinositol 4,5-bisphosphate 3-kinase catalytic subunit gamma isoform (Homo sapiens, UniProt P48736). Briefly: Inhibition of recombinant human full length His-tagged p110gamma expressed in baculovirus expression system measured after 60 mins in presence of ATP by ATP-competitive binding assay. A digest of the protocol: as §1
Assay [3] deals with Phosphatidylinositol 4,5-bisphosphate 3-kinase catalytic subunit beta isoform (Homo sapiens, UniProt P42338). Briefly: Inhibition of recombinant human full length His-tagged p110beta expressed in baculovirus expression system measured after 60 mins in presence of ATP by ATP-competitive binding assay. A digest of the protocol:
as §1

Another assay relates to SU-DHL-5. Description: Antiproliferative activity against human SU-DHL-5 cells assessed as cell viability at 10 uM by CellTiter-Glo luminescent cell viability assay (reference value: 100%). The class given is functional. Conditions: read-out: Activity. In general terms: In ATP-based viability assays light output follows the ATP content of the culture.
The target in assay [4] is PI3-kinase p110-alpha/p85-alpha (Homo sapiens, UniProt P42336). Briefly: Inhibition of recombinant human full length N-terminal His-tagged p110alpha/p85alpha expressed in baculovirus expression system measured after 60 mins in presence of ATP by ATP-competitive binding assay. A digest of the protocol: as §1
The species named for a further assay is Homo sapiens. Briefly: Selectivity ratio of IC50 for recombinant human full length His-tagged p110gamma expressed in baculovirus expression system to IC50 for recombinant human full length His-tagged p110delta/p85alpha expressed in baculovirus expression system.

Chain of Phosphatidylinositol 4,5-bisphosphate 3-kinase catalytic subunit gamma isoform (P48736 whole entry, canonical isoform): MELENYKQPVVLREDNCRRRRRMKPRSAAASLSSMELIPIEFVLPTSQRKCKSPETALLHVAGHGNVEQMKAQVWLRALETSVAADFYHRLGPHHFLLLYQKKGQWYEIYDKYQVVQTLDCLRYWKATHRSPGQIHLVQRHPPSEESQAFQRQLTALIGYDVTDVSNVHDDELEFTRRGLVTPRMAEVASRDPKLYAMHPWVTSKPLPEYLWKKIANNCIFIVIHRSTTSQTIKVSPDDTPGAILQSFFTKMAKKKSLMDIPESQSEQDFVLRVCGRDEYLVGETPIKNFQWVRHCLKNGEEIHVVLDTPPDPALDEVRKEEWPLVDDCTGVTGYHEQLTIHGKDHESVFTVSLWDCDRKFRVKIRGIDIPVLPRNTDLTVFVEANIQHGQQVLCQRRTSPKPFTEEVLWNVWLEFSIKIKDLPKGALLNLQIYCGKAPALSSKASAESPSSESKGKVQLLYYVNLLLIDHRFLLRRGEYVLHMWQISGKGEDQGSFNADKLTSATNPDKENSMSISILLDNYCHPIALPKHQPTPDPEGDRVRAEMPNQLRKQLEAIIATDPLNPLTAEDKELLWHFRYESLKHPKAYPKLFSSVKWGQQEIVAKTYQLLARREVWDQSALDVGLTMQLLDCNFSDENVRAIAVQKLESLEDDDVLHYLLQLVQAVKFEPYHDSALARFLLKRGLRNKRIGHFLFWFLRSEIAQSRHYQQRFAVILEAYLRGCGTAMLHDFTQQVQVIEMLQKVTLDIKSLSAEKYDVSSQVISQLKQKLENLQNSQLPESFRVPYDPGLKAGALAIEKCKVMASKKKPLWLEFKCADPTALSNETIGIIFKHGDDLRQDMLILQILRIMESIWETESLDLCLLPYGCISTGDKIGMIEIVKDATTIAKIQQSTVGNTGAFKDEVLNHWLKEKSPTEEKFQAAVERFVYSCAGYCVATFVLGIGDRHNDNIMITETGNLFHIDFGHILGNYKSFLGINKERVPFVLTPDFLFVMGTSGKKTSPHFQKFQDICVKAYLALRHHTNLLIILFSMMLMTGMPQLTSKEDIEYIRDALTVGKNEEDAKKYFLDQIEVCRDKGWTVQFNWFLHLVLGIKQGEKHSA
Chain of PI3-kinase p110-delta/p85-alpha (P27986 whole entry): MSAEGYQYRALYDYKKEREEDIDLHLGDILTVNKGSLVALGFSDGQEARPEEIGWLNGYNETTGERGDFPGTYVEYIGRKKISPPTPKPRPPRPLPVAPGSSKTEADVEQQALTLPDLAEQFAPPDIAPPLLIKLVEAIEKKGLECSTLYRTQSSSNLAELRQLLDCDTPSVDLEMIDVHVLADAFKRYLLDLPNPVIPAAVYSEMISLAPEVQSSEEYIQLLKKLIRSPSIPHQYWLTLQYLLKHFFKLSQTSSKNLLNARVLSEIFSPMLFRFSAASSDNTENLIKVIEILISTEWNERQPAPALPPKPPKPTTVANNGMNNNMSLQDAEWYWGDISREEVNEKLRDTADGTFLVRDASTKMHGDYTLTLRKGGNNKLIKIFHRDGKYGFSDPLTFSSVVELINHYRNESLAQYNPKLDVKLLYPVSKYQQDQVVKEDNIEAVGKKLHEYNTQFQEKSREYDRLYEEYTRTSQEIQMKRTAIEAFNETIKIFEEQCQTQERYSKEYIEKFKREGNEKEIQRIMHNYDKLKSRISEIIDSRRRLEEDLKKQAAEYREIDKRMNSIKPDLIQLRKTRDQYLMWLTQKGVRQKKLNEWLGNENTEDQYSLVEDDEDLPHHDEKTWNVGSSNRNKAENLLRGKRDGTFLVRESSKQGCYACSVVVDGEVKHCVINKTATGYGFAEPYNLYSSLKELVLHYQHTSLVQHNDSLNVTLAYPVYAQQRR
Chain of PI3-kinase p110-delta/p85-alpha (O00329 whole entry): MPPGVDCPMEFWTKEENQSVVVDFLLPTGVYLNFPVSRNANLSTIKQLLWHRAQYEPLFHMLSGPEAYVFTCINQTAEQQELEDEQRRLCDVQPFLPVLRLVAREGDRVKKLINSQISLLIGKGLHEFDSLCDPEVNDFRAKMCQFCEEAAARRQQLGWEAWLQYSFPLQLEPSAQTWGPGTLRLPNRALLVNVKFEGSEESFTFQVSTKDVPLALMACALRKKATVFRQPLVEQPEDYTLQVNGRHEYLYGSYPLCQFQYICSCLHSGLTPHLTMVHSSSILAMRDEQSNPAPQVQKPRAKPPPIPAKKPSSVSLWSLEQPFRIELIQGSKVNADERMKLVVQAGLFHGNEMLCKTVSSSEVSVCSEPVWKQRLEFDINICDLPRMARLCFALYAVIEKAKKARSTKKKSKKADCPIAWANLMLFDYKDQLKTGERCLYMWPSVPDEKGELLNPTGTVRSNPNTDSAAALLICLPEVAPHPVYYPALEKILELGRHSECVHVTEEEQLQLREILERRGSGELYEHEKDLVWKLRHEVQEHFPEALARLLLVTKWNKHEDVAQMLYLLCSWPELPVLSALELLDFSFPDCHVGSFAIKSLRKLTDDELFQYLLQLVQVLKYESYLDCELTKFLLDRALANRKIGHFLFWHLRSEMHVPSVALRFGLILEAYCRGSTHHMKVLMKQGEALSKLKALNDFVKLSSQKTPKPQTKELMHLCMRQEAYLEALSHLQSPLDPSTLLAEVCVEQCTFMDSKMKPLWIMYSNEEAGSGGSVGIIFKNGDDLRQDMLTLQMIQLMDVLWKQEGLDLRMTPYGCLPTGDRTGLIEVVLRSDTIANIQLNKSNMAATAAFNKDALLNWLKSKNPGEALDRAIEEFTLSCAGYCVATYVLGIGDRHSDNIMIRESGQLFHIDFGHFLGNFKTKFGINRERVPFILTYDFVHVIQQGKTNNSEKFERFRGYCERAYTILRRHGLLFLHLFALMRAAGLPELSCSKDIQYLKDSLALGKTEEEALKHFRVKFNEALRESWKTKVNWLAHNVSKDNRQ
Chain of PI3-kinase p110-alpha/p85-alpha (P27986 whole entry): as the sequence (P27986 whole entry) above
Chain of PI3-kinase p110-alpha/p85-alpha (P42336 whole entry): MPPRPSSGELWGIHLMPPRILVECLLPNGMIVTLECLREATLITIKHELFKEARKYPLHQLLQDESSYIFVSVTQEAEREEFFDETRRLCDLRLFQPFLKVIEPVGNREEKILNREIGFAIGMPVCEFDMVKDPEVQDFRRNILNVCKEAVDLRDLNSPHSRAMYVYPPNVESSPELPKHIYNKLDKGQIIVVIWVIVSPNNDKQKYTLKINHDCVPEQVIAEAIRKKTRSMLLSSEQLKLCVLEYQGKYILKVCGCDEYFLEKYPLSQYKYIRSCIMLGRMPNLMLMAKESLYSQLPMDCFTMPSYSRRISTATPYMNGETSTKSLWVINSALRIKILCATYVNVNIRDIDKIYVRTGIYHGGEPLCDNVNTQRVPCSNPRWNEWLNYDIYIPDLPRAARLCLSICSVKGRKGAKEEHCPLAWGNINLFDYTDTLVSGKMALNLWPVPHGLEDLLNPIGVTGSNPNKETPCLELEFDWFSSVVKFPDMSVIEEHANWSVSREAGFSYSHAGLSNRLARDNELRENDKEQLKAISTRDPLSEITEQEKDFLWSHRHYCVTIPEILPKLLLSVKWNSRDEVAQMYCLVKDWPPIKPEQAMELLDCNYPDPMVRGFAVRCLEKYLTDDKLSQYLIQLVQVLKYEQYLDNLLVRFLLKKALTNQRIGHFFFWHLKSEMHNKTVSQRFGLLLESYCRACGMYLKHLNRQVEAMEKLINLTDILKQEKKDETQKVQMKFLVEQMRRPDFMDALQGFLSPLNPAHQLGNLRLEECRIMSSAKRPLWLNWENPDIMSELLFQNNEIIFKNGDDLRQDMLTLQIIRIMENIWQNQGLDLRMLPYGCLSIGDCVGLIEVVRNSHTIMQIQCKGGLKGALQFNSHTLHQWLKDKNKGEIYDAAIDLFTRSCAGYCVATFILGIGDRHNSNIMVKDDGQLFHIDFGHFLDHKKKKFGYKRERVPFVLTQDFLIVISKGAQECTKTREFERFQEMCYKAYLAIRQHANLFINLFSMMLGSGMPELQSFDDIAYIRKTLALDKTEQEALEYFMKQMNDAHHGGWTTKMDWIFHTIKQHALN
Chain of Phosphatidylinositol 4,5-bisphosphate 3-kinase catalytic subunit beta isoform (P42338 whole entry, canonical isoform): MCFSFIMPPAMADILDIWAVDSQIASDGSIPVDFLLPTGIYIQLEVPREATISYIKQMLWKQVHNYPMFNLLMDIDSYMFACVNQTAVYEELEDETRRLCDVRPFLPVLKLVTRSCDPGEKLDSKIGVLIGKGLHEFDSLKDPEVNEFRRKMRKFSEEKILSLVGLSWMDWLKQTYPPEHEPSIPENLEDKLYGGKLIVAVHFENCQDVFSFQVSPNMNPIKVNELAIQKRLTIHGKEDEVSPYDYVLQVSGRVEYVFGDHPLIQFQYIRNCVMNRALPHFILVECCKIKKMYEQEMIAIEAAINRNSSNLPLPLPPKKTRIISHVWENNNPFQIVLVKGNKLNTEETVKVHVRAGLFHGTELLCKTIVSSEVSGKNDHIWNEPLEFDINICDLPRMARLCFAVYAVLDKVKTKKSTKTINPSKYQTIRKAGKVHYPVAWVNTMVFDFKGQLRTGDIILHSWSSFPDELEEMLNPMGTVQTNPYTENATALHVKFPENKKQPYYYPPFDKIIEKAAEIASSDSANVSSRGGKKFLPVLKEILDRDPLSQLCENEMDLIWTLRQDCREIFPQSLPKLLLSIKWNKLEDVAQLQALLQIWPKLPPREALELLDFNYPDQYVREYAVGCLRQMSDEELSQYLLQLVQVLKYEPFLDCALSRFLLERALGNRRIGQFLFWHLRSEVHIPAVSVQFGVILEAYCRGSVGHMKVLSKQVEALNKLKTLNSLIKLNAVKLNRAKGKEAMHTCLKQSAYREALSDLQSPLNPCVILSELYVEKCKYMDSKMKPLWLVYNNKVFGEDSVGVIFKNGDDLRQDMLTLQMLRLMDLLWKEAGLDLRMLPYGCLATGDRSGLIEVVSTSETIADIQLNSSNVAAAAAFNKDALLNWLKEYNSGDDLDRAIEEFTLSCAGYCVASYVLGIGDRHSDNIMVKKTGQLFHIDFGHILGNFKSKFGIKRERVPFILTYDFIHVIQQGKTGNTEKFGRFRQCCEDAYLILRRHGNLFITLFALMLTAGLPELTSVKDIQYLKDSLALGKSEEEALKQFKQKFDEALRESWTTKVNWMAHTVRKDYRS

For the compound `CCC[C@H](Nc1ncnc2nc[nH]c12)c1nc2cccc(Cl)c2c(=O)n1-c1ccccc1`, in the assay on MOLT-4, the viability at 20 µM was 24.7%. Besides, the IC50 in assay [1] was determined as 0.5 nM; in assay [2] it was 18.3 nM; in assay [3], 129 nM; in assay [4], 301 nM. Moreover, in the assay with SU-DHL-5, the viability at 10 µM was 29.3%. Moreover, the Ratio IC50 in the assay listed under Homo sapiens was found to be 36.6.

As for `CCC[C@H](Nc1ncnc2nc[nH]c12)c1nc2cccc(C(F)(F)F)c2c(=O)n1-c1ccccc1`, in the assay on MOLT-4, the viability at 20 µM was 52.2%. Moreover, the IC50 is 3.23 nM in assay [1], 56.3 nM in assay [2], greater than 1000 nM in assay [3] and 326 nM in assay [4]. The viability at 10 µM in the assay on SU-DHL-5 was found to be 36.4%. The Ratio IC50 in the assay filed under Homo sapiens turned out to be 17.4.

With `O=c1c2c(F)cccc2nc([C@@H](Nc2ncnc3nc[nH]c23)C2CCC2)n1-c1ccccc1`, the viability at 20 µM with MOLT-4 is 76.5%. Further, the IC50 came to 2.05 nM in assay [1], 155 nM in assay [2], 854 nM in assay [3] and 879 nM in assay [4]. Also, the viability at 10 µM with SU-DHL-5 was found to be 43%. Further, the Ratio IC50 in the assay listed under Homo sapiens turned out to be 75.6.

For `C[C@H](Nc1ncnc2nc[nH]c12)c1nc2cccc(N)c2c(=O)n1-c1ccccc1`, the viability at 20 µM in the assay on MOLT-4 amounted to 80.9%. In addition, the IC50 in assay [1] turned out to be 0.4 nM; in assay [2], 7.5 nM; in assay [3], 250 nM; in assay [4] it was 127 nM. Besides, in the assay with SU-DHL-5, the viability at 10 µM stood at 36.9%. In addition, the Ratio IC50 in the assay filed under Homo sapiens came to 18.8.

As for `O=c1c2cc(F)ccc2nc([C@@H](Nc2ncnc3nc[nH]c23)C2CC2)n1-c1ccccc1`, in the assay with MOLT-4, the viability at 20 µM is 68.1%. For the same compound, the half-maximal inhibitory concentration (IC50) was found to be 1.09 nM in assay [1], 29.2 nM in assay [2], 200 nM in assay [3] and 295 nM in assay [4]. For the same compound, the viability at 10 µM in the assay with SU-DHL-5 came to 24.4%. Further, the Ratio IC50 in the assay listed under Homo sapiens was 26.8.

With `CC(C)[C@H](Nc1ncnc2nc[nH]c12)c1nc2cccc(F)c2c(=O)n1-c1ccccc1`, the viability at 20 µM with MOLT-4 was determined as 86.2%. Also, the IC50 in assay [1] came to 1.82 nM; in assay [2] it was 313 nM; in assay [3] it was 1670 nM; in assay [4], 878 nM. Also, the viability at 10 µM in the assay on SU-DHL-5 was found to be 63.4%. The Ratio IC50 in the assay filed under Homo sapiens was 172.

As for `O=c1c2c(Cl)cccc2nc([C@@H](Nc2ncnc3nc[nH]c23)C2CC2)n1-c1ccccc1`, in the assay on MOLT-4, the viability at 20 µM turned out to be 56.5%. Moreover, the concentration for half-maximal inhibition (IC50) in assay [1] came to 0.6 nM; in assay [2], 10.4 nM; in assay [3] it was 87.6 nM; in assay [4], 205 nM. Further, the viability at 10 µM in the assay with SU-DHL-5 turned out to be 36.7%. Moreover, the Ratio IC50 in the assay listed under Homo sapiens amounted to 17.3.

For the compound `C[C@H](Nc1ncnc2nc[nH]c12)c1nc2cccc(F)c2c(=O)n1-c1ccccc1`, the viability at 20 µM in the assay with MOLT-4 was 63.7%. For the same compound, the IC50 was determined as 0.5 nM in assay [1], 15.3 nM in assay [2], 145 nM in assay [3] and 152 nM in assay [4]. Moreover, in the assay on SU-DHL-5, the viability at 10 µM stood at 46.1%. In addition, in the assay listed under Homo sapiens, the Ratio IC50 amounted to 30.6.

In the case of `CCC[C@H](Nc1ncnc2nc[nH]c12)c1nc2cccc(F)c2c(=O)n1-c1ccccc1`, the viability at 20 µM in the assay on MOLT-4 came to 60.7%. Besides, the 50% inhibitory concentration (IC50) in assay [1] was determined as 1.08 nM; in assay [2], 72.2 nM; in assay [3], 440 nM; in assay [4] it was 385 nM. Besides, in the assay on SU-DHL-5, the viability at 10 µM was 34.4%. Besides, the Ratio IC50 in the assay listed under Homo sapiens worked out at 66.8.

Turning to `CC[C@H](Nc1ncnc2nc[nH]c12)c1nc2cccc(N)c2c(=O)n1-c1ccccc1`, the viability at 20 µM in the assay on MOLT-4 was found to be 83.6%. Moreover, the IC50 in assay [1] was determined as 1.3 nM; in assay [2], 24.7 nM; in assay [3] it was 287 nM; in assay [4], 475 nM. Also, the viability at 10 µM in the assay with SU-DHL-5 was found to be 45.8%. In addition, the Ratio IC50 in the assay listed under Homo sapiens is 19.

Turning to `CC(C)[C@H](Nc1ncnc2nc[nH]c12)c1nc2cccc(Cl)c2c(=O)n1-c1ccccc1`, the viability at 20 µM with MOLT-4 is 56.4%. Also, the 50% inhibitory concentration (IC50) in assay [1] is 0.5 nM; in assay [2], 62.5 nM; in assay [3], 1040 nM; in assay [4], 356 nM. Further, the viability at 10 µM in the assay with SU-DHL-5 came to 29.7%. Further, the Ratio IC50 in the assay listed under Homo sapiens was found to be 125.

In the case of `O=c1c2c(Cl)cccc2nc([C@@H](Nc2ncnc3nc[nH]c23)C2CCC2)n1-c1ccccc1`, the viability at 20 µM in the assay with MOLT-4 was 54.7%. Besides, the IC50 in assay [1] turned out to be 1.7 nM; in assay [2] it was 63.8 nM; in assay [3] it was 470 nM; in assay [4] it was 490 nM. In addition, in the assay with SU-DHL-5, the viability at 10 µM was 52.8%. The Ratio IC50 in the assay listed under Homo sapiens was 37.5.

As for `Nc1cccc2nc([C@@H](Nc3ncnc4nc[nH]c34)C3CC3)n(-c3ccccc3)c(=O)c12`, the viability at 20 µM with MOLT-4 amounted to 65.8%. Besides, the IC50 in assay [1] came to 1.07 nM; in assay [2], 24.7 nM; in assay [3] it was 562 nM; in assay [4], 369 nM. Moreover, the viability at 10 µM in the assay on SU-DHL-5 is 23.5%. Moreover, in the assay listed under Homo sapiens, the Ratio IC50 stood at 23.1.
